Calls of active or inactive are those of the source. The calls are words filed in the database; no cut-off is given here.
Assays:
RKO = assay: Cytotoxicity against human RKO cells up to 72 uM after 24 to 48 hrs by MTT assay; assay type: functional, cell-based
In short: (§1)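 Cells seeded at 10^4 cells cm−2 and left 24 h to adhere. Exposed 24 or 48 h to fresh medium containing compound from DMSO (1 μL per 100 μL) at final 3 and 30 μg mL−1. MTT added at 0.5 mg mL−1, formazan dissolved in DMSO, absorbance read at 550 nm. Triplicate.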

T47D = assay: Cytotoxicity against human T47D cells up to 72 uM after 24 to 48 hrs by MTT assay; assay type: functional, cell-based; in short: as §1
HT-29 = assay: Cytotoxicity against human HT-29 cells up to 72 uM after 24 to 48 hrs by MTT assay; assay type: functional, cell-based; in short: as §1
HepG2 = assay: Cytotoxicity against human HepG2 cells up to 72 uM after 24 to 48 hrs by MTT assay; assay type: functional, cell-based; in short: as §1
Caco-2 = assay: Cytotoxicity against human Caco2 cells up to 72 uM after 24 to 48 hrs by MTT assay; assay type: functional, cell-based; in short: as §1
Plasmodium falciparum [1] = assay: Antimalarial activity against Plasmodium falciparum 3D7 infected in human erythrocytes after 48 hrs by SYBR Green-1 dye based assay; assay type: functional, organism-based; details: 3D7, 48 h
In short: (§2)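 Asexual parasites kept on human erythrocytes in RPMI 1640 with 25 mM HEPES, […] hypoxanthine and 10% AlbuMAX II, pH 7.2. Cultures held at 37 °C under 5% O2 and 3−5% CO2 in N2, and sorbitol-synchronized. SYBR Green I fluorescence read at ex 485/em 535 nm. Percent survival vs untreated; IC50 by nonlinear regression.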

SH-SY5Y = assay: Cytotoxicity against human SH-SY5Y cells up to 72 uM after 24 to 48 hrs by MTT assay; assay type: functional, cell-based; in short: as §1
Plasmodium falciparum [2] = assay: Antimalarial activity against Plasmodium falciparum Dd2 infected in human erythrocytes after 48 hrs by SYBR Green-1 dye based assay; assay type: functional, organism-based; details: Dd2, 48 h; in short: as §2
MG-63 = assay: Cytotoxicity against human MG63 cells up to 72 uM after 24 to 48 hrs by MTT assay; assay type: functional, cell-based; in short: as §1

Row | SMILES | Activity (RKO) | Activity (T47D) | Activity (HT-29) | Activity (HepG2) | Activity (Caco-2) | IC50 (Plasmodium falciparum [1]) [nM] | Activity (SH-SY5Y) | IC50 (Plasmodium falciparum [2]) [nM] | Activity (MG-63)
1 | CCCCCCCCCCCCCCCc1c(O)c(OC)cc(OC)c1Cl | inactive | inactive | inactive | inactive | inactive | 1500 | inactive | 2300 | inactive
2 | CCCCCCCCCCCCCCCc1cc(OC)cc(OC)c1O |  |  |  |  |  | 2100 |  | 2300 | 

Source: ChEMBL document CHEMBL4330162, “Structure of Hierridin C, Synthesis of Hierridins B and C, and Evidence for Prevalent Alkylresorcinol Biosynthesis in Picocyanobacteria” (J Nat Prod, 2019)
